Experimental data reported in ChEMBL document CHEMBL3232844, “Synthesis and structure activity relationships of schweinfurthin indoles” (2014).

How the values were obtained:
Type in all cases: functional
HOP-62 = assay: Cytotoxicity against human HOP62 cells; details: for CC50: read-out: pLC50 (the source's name) (converted); for TGI: read-out: pTGI (converted)
Summary of the method: (§1)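 Tested in a 60-cell-line human tumor panel screen; the read-out is growth inhibition, reported as GI50 for each cell line.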

PC-3 = assay: Cytotoxicity against human PC3 cells; details: for TGI: read-out: pTGI (converted); summary of the method: as §1
HOP-92 = assay: Cytotoxicity against human HOP92 cells; details: for CC50: read-out: pLC50 (the source's name) (converted); for TGI: read-out: pTGI (converted); summary of the method: as §1
SK-MEL-28 = assay: Cytotoxicity against human SK-MEL-28 cells; details: for CC50: read-out: pLC50 (the source's name) (converted); for TGI: read-out: pTGI (converted); summary of the method: as §1
[1] = Cytotoxicity against human Hs578T cells; details: Hs-578T; for TGI: read-out: pTGI (converted); summary of the method: as §1
SW-620 = assay: Cytotoxicity against human SW620 cells; details: for CC50: read-out: pLC50 (the source's name) (converted); for TGI: read-out: pTGI (converted)
Summary of the method: (§2)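 Cell line run as part of the 60-cell-line screening panel; growth inhibition was reported as a GI50 for each line.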

SK-MEL-5 = assay: Cytotoxicity against human SK-MEL-5 cells; details: for CC50: read-out: pLC50 (the source's name) (converted); for TGI: read-out: pTGI (converted); summary of the method: as §1
RPMI-8226 = assay: Cytotoxicity against human RPMI8226 cells; details: for CC50: read-out: pLC50 (the source's name) (converted); for TGI: read-out: pTGI (converted); summary of the method: as §1
SR = assay: Cytotoxicity against human SR cells; details: for CC50: read-out: pLC50 (the source's name) (converted); for TGI: read-out: pTGI (converted); summary of the method: as §2
CCRF-CEM = assay: Cytotoxicity against human CCRF-CEM cells; details: for CC50: read-out: pLC50 (the source's name) (converted)
MDA-MB-468 = assay: Cytotoxicity against human MDA-MB-468 cells; summary of the method: as §1
COLO 205 = assay: Cytotoxicity against human COLO205 cells; details: for CC50: read-out: pLC50 (the source's name) (converted); for TGI: read-out: pTGI (converted); summary of the method: as §1
[2] = Cytotoxicity against human UACC62 cells; details: for GI50: UACC-62; for CC50: UACC-62, read-out: pLC50 (the source's name) (converted); for TGI: UACC-62, read-out: pTGI (converted); summary of the method: as §2
NCI-H522 = assay: Cytotoxicity against human NCI-H522 cells; details: for CC50: read-out: pLC50 (the source's name) (converted); for TGI: read-out: pTGI (converted); summary of the method: as §1
Malme-3M = assay: Cytotoxicity against human MALME-3M cells; details: for CC50: read-out: pLC50 (the source's name) (converted); for TGI: read-out: pTGI (converted); summary of the method: as §1
SNB-19 = assay: Cytotoxicity against human SNB19 cells; details: for CC50: read-out: pLC50 (the source's name) (converted); for TGI: read-out: pTGI (converted); summary of the method: as §1
NCI-H322M = assay: Cytotoxicity against human NCI-H322M cells; details: for CC50: read-out: pLC50 (the source's name) (converted); for TGI: read-out: pTGI (converted); summary of the method: as §1

COc1cc(/C=C/c2cc(OC)c3ccn(C)c3c2)cc2c1O[C@]1(C)CC[C@@H](O)C(C)(C)[C@H]1C2
GI50 (HOP-62): 0.617 µM | CC50 (HOP-62): 28.8 µM | TGI (HOP-62): 3.8 µM | GI50 (PC-3): 0.692 µM | LC50 (PC-3): > 100 µM | TGI (PC-3): 83.2 µM | GI50 (HOP-92): 1.2 µM | CC50 (HOP-92): > 100 µM | TGI (HOP-92): 5.75 µM | GI50 (SK-MEL-28): 1.74 µM | CC50 (SK-MEL-28): 64.6 µM | TGI (SK-MEL-28): 17.4 µM | GI50 [1]: 0.355 µM | LC50 [1]: > 100 µM | TGI [1]: 5.01 µM | GI50 (SW-620): 1.29 µM | CC50 (SW-620): 10.5 µM | TGI (SW-620): 3.39 µM | GI50 (SK-MEL-5): 0.513 µM | CC50 (SK-MEL-5): 2.24 µM | TGI (SK-MEL-5): 1.07 µM | GI50 (RPMI-8226): 0.17 µM | CC50 (RPMI-8226): > 100 µM | TGI (RPMI-8226): 2 µM | GI50 (SR): 0.513 µM | CC50 (SR): > 100 µM | TGI (SR): > 100 µM | GI50 (CCRF-CEM): 0.457 µM | CC50 (CCRF-CEM): > 100 µM | TGI (CCRF-CEM; read-out: pTGI (converted)): 9.33 µM | GI50 (MDA-MB-468): 1.23 µM | LC50 (MDA-MB-468): > 100 µM | GI50 (COLO 205): 1.38 µM | CC50 (COLO 205): 6.61 µM | TGI (COLO 205): 3.02 µM | GI50 [2]: 0.355 µM | CC50 [2]: 23.4 µM | TGI [2]: 2.19 µM | GI50 (NCI-H522): 1.82 µM | CC50 (NCI-H522): > 100 µM | TGI (NCI-H522): 8.13 µM | GI50 (Malme-3M): 3.8 µM | CC50 (Malme-3M): > 100 µM | TGI (Malme-3M): 47.9 µM | GI50 (SNB-19): 1.38 µM | CC50 (SNB-19): > 100 µM | TGI (SNB-19): > 100 µM | GI50 (NCI-H322M): 18.2 µM | CC50 (NCI-H322M): > 100 µM | TGI (NCI-H322M): > 100 µM

COc1cc(/C=C/c2cc(OC)c3c(C/C=C(\C)CCC=C(C)C)c[nH]c3c2)cc2c1O[C@]1(C)CC[C@@H](O)C(C)(C)[C@H]1C2
GI50 (HOP-62): 1.07 µM | CC50 (HOP-62): 22.4 µM | TGI (HOP-62): 4.79 µM | GI50 (PC-3): 0.447 µM | LC50 (PC-3): > 100 µM | TGI (PC-3): 17.8 µM | GI50 (HOP-92): 0.302 µM | CC50 (HOP-92): > 100 µM | TGI (HOP-92): 16.6 µM | GI50 (SK-MEL-28): 1.05 µM | CC50 (SK-MEL-28): 8.32 µM | TGI (SK-MEL-28): 2.95 µM | GI50 [1]: 0.219 µM | LC50 [1]: > 100 µM | TGI [1]: 1.66 µM | GI50 (SW-620): 1.17 µM | CC50 (SW-620): 5.89 µM | TGI (SW-620): 2.63 µM | GI50 (SK-MEL-5): 0.525 µM | CC50 (SK-MEL-5): 4.37 µM | TGI (SK-MEL-5): 1.86 µM | GI50 (RPMI-8226): 0.126 µM | CC50 (RPMI-8226): > 100 µM | TGI (RPMI-8226): 0.617 µM | GI50 (SR): 0.245 µM | CC50 (SR): > 100 µM | TGI (SR): 1.48 µM | GI50 (CCRF-CEM): 0.295 µM | CC50 (CCRF-CEM): > 100 µM | GI50 (MDA-MB-468): 1.32 µM | LC50 (MDA-MB-468): 33.1 µM | TGI (MDA-MB-468; read-out: pTGI (converted)): 8.51 µM | GI50 (COLO 205): 1.02 µM | CC50 (COLO 205): 6.03 µM | TGI (COLO 205): 2.45 µM | GI50 [2]: 0.309 µM | CC50 [2]: 7.76 µM | TGI [2]: 1.48 µM | GI50 (NCI-H522): 1.55 µM | CC50 (NCI-H522): 8.51 µM | TGI (NCI-H522): 3.63 µM | GI50 (Malme-3M): 1.82 µM | CC50 (Malme-3M): 77.6 µM | TGI (Malme-3M): 19.5 µM | GI50 (SNB-19): 1.7 µM | CC50 (SNB-19): 58.9 µM | TGI (SNB-19): 13.5 µM | GI50 (NCI-H322M): 19.1 µM | CC50 (NCI-H322M): > 100 µM | TGI (NCI-H322M): > 100 µM
